The values that follow come from ChEMBL document CHEMBL3994578, “Optimization of benzoquinone and hydroquinone derivatives as potent inhibitors of human 5-lipoxygenase” (Eur J Med Chem, 2017).

The source made the active and inactive calls. No cut-off for these calls is given here.

For assay [1], the target named is T1, Polyunsaturated fatty acid 5-lipoxygenase (Homo sapiens, UniProt P09917).
T1 sequence (P09917 whole entry): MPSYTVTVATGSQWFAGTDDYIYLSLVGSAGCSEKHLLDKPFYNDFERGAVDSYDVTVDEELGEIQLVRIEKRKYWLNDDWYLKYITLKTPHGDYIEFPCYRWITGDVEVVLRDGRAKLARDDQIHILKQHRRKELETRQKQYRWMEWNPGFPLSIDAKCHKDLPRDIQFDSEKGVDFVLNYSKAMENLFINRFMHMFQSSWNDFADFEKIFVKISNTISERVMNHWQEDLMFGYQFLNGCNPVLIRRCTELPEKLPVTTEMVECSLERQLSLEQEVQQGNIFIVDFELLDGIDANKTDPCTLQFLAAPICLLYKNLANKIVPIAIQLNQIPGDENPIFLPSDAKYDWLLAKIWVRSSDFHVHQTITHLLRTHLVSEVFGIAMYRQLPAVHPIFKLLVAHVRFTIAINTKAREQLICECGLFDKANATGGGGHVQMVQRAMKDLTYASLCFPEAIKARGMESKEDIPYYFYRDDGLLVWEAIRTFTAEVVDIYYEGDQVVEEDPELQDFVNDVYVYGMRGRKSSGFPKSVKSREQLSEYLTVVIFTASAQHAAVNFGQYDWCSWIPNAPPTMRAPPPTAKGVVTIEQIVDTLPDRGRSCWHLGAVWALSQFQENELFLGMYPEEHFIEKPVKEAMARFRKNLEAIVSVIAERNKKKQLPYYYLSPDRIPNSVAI
Briefly: Inhibition of 5-lipoxygenase in human neutrophils assessed as inhibition of A23187-induced product formation using arachidonic acid as substrate preincubated for 15 mins followed by substrate and A23187 addition measured after 10 mins by RP-HPLC method. In short, it runs like this:
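Freshly isolated human neutrophils (5×10^6, from leukocyte concentrates by dextran sedimentation and Nycoprep) were taken up in 1 mL PBS pH 7.4 with 1 mg/mL glucose and 1 mM CaCl2. Cells were preincubated 15 min at 37 °C with compound or 0.1% DMSO, then stimulated with 2.5 μM A23187 plus 20 μM arachidonic acid for 10 min at 37 °C. The reaction was stopped with methanol on ice, and LTB4 all-trans isomers and 5-H(P)ETE were measured by RP-HPLC. IC50 was read graphically from 4-5 concentrations; 3-4 independent experiments.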

Assay [2] has as its target T1, Polyunsaturated fatty acid 5-lipoxygenase. Briefly: Inhibition of recombinant human 5-lipoxygenase expressed in Escherichia coli BL21 using arachidonic acid as substrate preincubated for 15 mins followed by substrate addition measured after 10 mins by RP-HPLC method. In short, it runs like this: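 5-LO expressed in E. coli BL21 (pT3-5-LO) was semi-purified on ATP-agarose; 0.5 µg was used in 1 mL PBS with 1 mM EDTA and 1 mM ATP. Compound or 0.1% DMSO was preincubated 15 min at 4 °C, then samples were prewarmed 30 s at 37 °C. Reaction was started with 2 mM CaCl2 plus 20 μM AA and run 10 min at 37 °C. It was stopped with cold methanol, and products were measured by RP-HPLC. IC50 was read graphically from 4-5 concentrations; n = 3-4.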

The test system of assay [3] is Mus musculus. In words: Anti-inflammatory activity in CD-1 mouse model of Zymosan-induced peritonitis assessed as LTC4 level in peritoneal lavage at 10 mg/kg, ip pretreated for 30 mins followed by Zymosan injection measured after 30 mins by EIA (reference value: 10.48 +/- 1.72 ng/ml). The assay is classed as functional.
The subject of assay [4] is Mus musculus. In words: Anti-inflammatory activity in CD-1 mouse model of Zymosan-induced peritonitis assessed as inflammatory cells in peritoneal lavage at 10 mg/kg, ip pretreated for 30 mins followed by Zymosan injection measured after 4 hrs (reference value: 7 +/- 0.47 10^6No_unit). The assay is classed as functional.
Assay [5] has as its target T2, Polyunsaturated fatty acid 5-lipoxygenase (Homo sapiens) (UniProt P09917).
T2 sequence (whole entry): T1 sequence (P09917 whole entry)
Briefly: Non-competitive inhibition of recombinant human 5-lipoxygenase expressed in Escherichia coli BL21 using varying levels of arachidonic acid as substrate preincubated for 15 mins followed by substrate addition measured after 10 mins by RP-HPLC method. Summed up: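 Semi-purified recombinant 5-LO (0.5 µg, E. coli BL21) in PBS with 1 mM EDTA and 1 mM ATP was preincubated 15 min at 4 °C with compound or 0.1% DMSO, then prewarmed 30 s at 37 °C. Reaction was started with 2 mM CaCl2 plus varying arachidonic acid concentrations and run 10 min at 37 °C. Products were measured by RP-HPLC as percent of control; n = 3.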

Assay [6] concerns Mus musculus. Briefly: Anti-inflammatory activity in CD-1 mouse assessed as inhibition of carrageenan-induced paw edema at 1 mg/kg, ip pretreated for 30 mins followed by carrageenan injection measured after 4 hrs by hydroplethismometric method relative to control. As to conditions: CD-1, ip. It is filed as functional. Summed up: (§1)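 Male CD-1 mice (35–40 g), n = 6 per group, given compound or vehicle (DMSO) i.p. 30 min before a subplantar injection of 50 μL 1% (w/v) carrageenan under light enflurane anaesthesia. Paw volume was read by hydroplethysmometer before injection (basal) and at 2, 4, 6, 24, 48 and 72 h. Data are mean ± SEM; two-way ANOVA with Bonferroni post test.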
Background: Carrageenan injected into the paw causes an acute inflammation.

The test system of assay [7] is Mus musculus. In words: Anti-inflammatory activity in CD-1 mouse model of Zymosan-induced peritonitis assessed as inflammatory cells in peritoneal lavage at 1 mg/kg, ip pretreated for 30 mins followed by Zymosan injection measured after 4 hrs (reference value: 7 +/- 0.47 10^6No_unit). It is filed as functional.
For assay [8], the system named is Mus musculus. Briefly: Anti-inflammatory activity in CD-1 mouse assessed as inhibition of carrageenan-induced paw edema at 1 mg/kg, ip pretreated for 30 mins followed by carrageenan injection measured up to 48 hrs by hydroplethismometric method. It is filed as functional, organism-based. Summed up:
as §1

Assay [9] deals with Mus musculus. Briefly: Anti-inflammatory activity in CD-1 mouse model of Zymosan-induced peritonitis assessed as LTC4 level in peritoneal lavage at 1 mg/kg, ip pretreated for 30 mins followed by Zymosan injection measured after 30 mins by EIA (reference value: 10.48 +/- 1.72 ng/ml). It is filed as functional.
For assay [10], the system named is Mus musculus. Briefly: Anti-inflammatory activity in CD-1 mouse assessed as inhibition of carrageenan-induced paw edema at 1 mg/kg, ip pretreated for 30 mins followed by carrageenan injection measured up to 72 hrs by hydroplethismometric method. It is filed as functional, organism-based. Summed up: as §1

Usually IC50 stands for the point on the concentration scale where inhibition reaches its midpoint. For `COC1=CC(=O)C(OC)=C(C(CCCCCCCCCO)OC(C)=O)C1=O` (stereo not drawn), the concentration for half-maximal inhibition (IC50) in assay [1] came to 1620 nM; in assay [2] it was 490 nM.
In the same order, the values of `COC1=CC(=O)C(OC)=C(CCCCCCCCO)C1=O` are 330 nM and 1840 nM.
Consider `CC(c1cc2ccccc2s1)N(O)C(N)=O` (stereo not drawn) [ZILEUTON], for which the Activity with Mus musculus [3] was 3.35 ng/mL; in the assay on Mus musculus [4], 2.88 10^6 cells.
Regarding `CCCCCCCCCCCc1c(O)c(O)cc(OC)c1OC`, the half-maximal inhibitory concentration (IC50) stood at 30 nM in assay [1] and 100 nM in assay [2].
In the same order, the values of `CCCCCCCCCCCCc1c(O)c(O)cc(OC)c1OC` are 90 nM and 240 nM.
In the same order, the values of `COC1=CC(=O)C(=O)C(CCCCCCCCCCCO)=C1OC` are 120 nM and 1960 nM.
As for `CCCCCCCCCCCCCc1c(O)c(OC)cc(O)c1OC`, the results for the IC50 in assay [1] and in assay [2] were 310 nM and 260 nM, respectively.
The inhibition in vivo is the drop in the measured response relative to a control, in per cent. As for `CCCCCCCCCCCCCC1=C(OC)C(OC)=CC(=O)C1=O`, the inhibition result (in assay [5]; in the assay with Mus musculus [8]) was “Active” each time. Besides, the inhibition in vivo at 1 mg/kg in the assay on Mus musculus [6] came to 75%. For the same compound, the Activity was 3.78 10^6 cells in the assay on Mus musculus [7] and 0.14 ng/mL in the assay with Mus musculus [9].
Consider `CCCCCCCCCCCCCc1c(O)c(O)cc(OC)c1O`, for which the results for the IC50 in assay [1] and in [2] were 1600 nM and 290 nM, respectively.
`CCCCCCCCCCCCCc1c(O)c(O)cc(OC)c1OC`: the 50% inhibitory concentration (IC50) in assay [1] is 28 nM; in assay [2] it was 60 nM. For the same compound, the inhibition result (in assay [5]; with Mus musculus [10]) was “Active” each time. Also, in the assay with Mus musculus [6], the inhibition in vivo at 1 mg/kg is 77.4%. The Activity in the assay with Mus musculus [7] was 3.08 10^6 cells; in the assay on Mus musculus [9] it was 1.58 ng/mL.
Turning to `COC1=CC(=O)C(OC)=C(CCCCCCCCCCCO)C1=O`, the IC50 in [1] was determined as 200 nM; in [2] it was 1510 nM.
In the same order, the values of `COC1=CC(=O)C(OC)=C(CCCCCCCCCCO)C1=O` are 550 nM and 1750 nM.
In the same order, the values of `COC1=CC(=O)C(=O)C(CCCCCCCCCCO)=C1OC` are 360 nM and 1080 nM.
In the same order, the values of `COC1=CC(=O)C(OC)=C(C(O)CCCCCCCCCO)C1=O` (stereo not drawn) are 660 nM and 1460 nM.
`COC1=CC(=O)C(=O)C(CCCCCCCCO)=C1OC`: the half-inhibitory concentration (IC50) stood at 150 nM in assay [1] and 220 nM in assay [2].
